Reference: ChEMBL document CHEMBL4138117, “Pentapeptides for the treatment of small cell lung cancer: Optimisation by Nind-alkyl modification of the tryptophan side chain” (Eur J Med Chem, 2017)
Calls of active or inactive are those of the source. No cut-off for these calls is given here. *1 amine or outer side, *2 acyl side, *3 side chain or, on linkers, in order; H or OH if unused. Where a SMILES comes first, the peptide text is derived from it. [ ]: non-standard residue; d: D form. X1 = C=CC(C)(C)n1cc(C[C@@H](N[*:1])C(=O)[*:2])c2ccccc21; dTrp(1-Bu) = CCCCn1cc(C[C@@H](N)C(=O)O)c2ccccc21; dNMeF = CN[C@H](Cc1ccccc1)C(=O)O

What was measured:
[1] = Drug level in mouse plasma treated with (S)-2-((3R,6R,9S,12R)-3,9-dibenzyl-6,12-bis((1-butyl-1H-indol-3-yl)methyl)-4,7,10-trioxo-2,5,8,11-tetraazatridecanamido)-4-methylpentanamide at 400 ug/ml after 3 to 48 hrs by RP-HPLC method; type: ADME, cell-free
Procedure, shortened: (§1)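 Peptide added to neat mouse plasma at 400 µg/ml and held at 37 °C. Aliquots taken at 0, 3, 24 and 48 h and analysed by RP-HPLC on a C8 column. Parent and degradation product(s) reported as relative percentage; n = 3.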

[2] = Retention time of the compound in mouse plasma at 400 ug/ml after 48 hrs by RP-HPLC method; type: ADME, cell-free; procedure, shortened: as §1
[3] = Drug level in mouse plasma treated with (S)-2-((3R,6R,9S,12R)-3,9-dibenzyl-6,12-bis((1-butyl-1H-indol-3-yl)methyl)-4,7,10-trioxo-2,5,8,11-tetraazatridecanamido)-4-methylpentanamide at 400 ug/ml after 48 hrs by mass spectrophotometric method; type: ADME, cell-free
[4] = Retention time of the compound in mouse plasma at 400 ug/ml measured immediately after compound addition by RP-HPLC method; type: ADME, cell-free; procedure, shortened: as §1
DMS-79 [5] = assay: Cytotoxicity against human DMS79 cells assessed as decrease in cell viability after 48 hrs by resazurin dye-based assay; type: functional; conditions: DMS-79, 48 h
Procedure, shortened: (§2)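 H69 and DMS79 suspension cells grown in 10% FBS/RPMI-1640 at 37 °C, 5% CO2. Seeded at 1 x 10^4 cells/well in triplicate and given peptide the same day at 0.1–30 µM final, diluted in 50% FBS/saline. After 48 h, resazurin (0.125 mg/ml in PBS) added for 5 h, then fluorescence read and % viability calculated. Three independent repeats; IC50 taken from dose-response curves.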

[6] = Retention time of the compound in mouse plasma at 400 ug/ml after 3 hrs by RP-HPLC method; type: ADME, cell-free; procedure, shortened: as §1
[7] = Retention time of the compound in mouse plasma at 400 ug/ml after 24 hrs by RP-HPLC method; type: ADME, cell-free; procedure, shortened: as §1
NCI-H69 [8] = assay: Cytotoxicity against human H69 cells assessed as decrease in cell viability after 48 hrs by resazurin dye-based assay; type: functional; conditions: NCI-H69, 48 h; procedure, shortened: as §2
[9] = Drug metabolism in mouse plasma at 400 ug/ml after 48 hrs by mass spectrophotometric method; type: ADME, cell-free
[10] = Drug metabolism in mouse plasma assessed as formation of (3R,6R,9S,12R,15S)-3,9-dibenzyl-6,12-bis((1-butyl-1H-indol-3-yl)methyl)-15-isobutyl-4,7,10,13-tetraoxo-2,5,8,11,14-pentaazahexadecan-16-oic acid at 400 ug/ml after 48 hrs by mass spectrophotometric method; type: ADME, cell-free
DMS-79 [11] = assay: Induction of apoptosis in human DMS79 cells assessed as viable cells at 6 uM after 24 hrs by Annexin V/SYTOX Blue staining-based flow cytometric method (reference value: 61.7 +/- 9.1%); type: functional; conditions: DMS-79, 24 h, read-out: Activity
DMS-79 [12] = assay: Induction of apoptosis in human DMS79 cells assessed as loss of plasma membrane integrity at 6 uM after 48 hrs by acridine orange/ethidium bromide staining-based inverted fluorescence microscopic method; type: functional, cell-based
Procedure, shortened: (§3)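 Cells seeded at 1 x 10^4 cells/well and treated with peptide at 6 µM final in complete medium for 48 h at 37 °C, 5% CO2, with an untreated control. Then 1:1 AO/EB mix (100 µg/ml of each dye in PBS) added and cells viewed by inverted fluorescence microscopy at 10x.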

NCI-H69 [13] = assay: Induction of apoptosis in human H69 cells assessed as increase in late apoptotic cells at 6 uM after 48 hrs by acridine orange/ethidium bromide staining-based inverted fluorescence microscopic method; type: functional, cell-based; procedure, shortened: as §3
DMS-79 [14] = assay: Induction of apoptosis in human DMS79 cells assessed as necrotic cells at 6 uM after 24 hrs by Annexin V/SYTOX Blue staining-based flow cytometric method (reference value: 3.3 +/- 0.6%); type: functional
NCI-H69 [15] = assay: Induction of apoptosis in human H69 cells assessed as increase in necrotic cells at 6 uM after 48 hrs by acridine orange/ethidium bromide staining-based inverted fluorescence microscopic method; type: functional, cell-based; procedure, shortened: as §3
NCI-H69 [16] = assay: Induction of apoptosis in human H69 cells assessed as loss of plasma membrane integrity at 6 uM after 48 hrs by acridine orange/ethidium bromide staining-based inverted fluorescence microscopic method; type: functional, cell-based; procedure, shortened: as §3
DMS-79 [17] = assay: Induction of apoptosis in human DMS79 cells assessed as early apoptotic cells at 6 uM after 24 hrs by Annexin V/SYTOX Blue staining-based flow cytometric method (reference value: 6.4 +/- 0.4%); type: functional
DMS-79 [18] = assay: Induction of apoptosis in human DMS79 cells assessed as viable cells after 24 hrs by Annexin V/SYTOX Blue staining-based flow cytometric method; type: functional, cell-based
DMS-79 [19] = assay: Induction of apoptosis in human DMS79 cells assessed as early apoptotic cells at 2 uM after 24 hrs by Annexin V/SYTOX Blue staining-based flow cytometric method (reference value: 6.4 +/- 0.4%); type: functional
NCI-H69 [20] = assay: Induction of apoptosis in human H69 cells assessed as chromatin condensation at 6 uM after 48 hrs by acridine orange/ethidium bromide staining-based inverted fluorescence microscopic method; type: functional, cell-based; procedure, shortened: as §3
DMS-79 [21] = assay: Induction of apoptosis in human DMS79 cells assessed as increase in necrotic cells at 6 uM after 48 hrs by acridine orange/ethidium bromide staining-based inverted fluorescence microscopic method; type: functional, cell-based; procedure, shortened: as §3
DMS-79 [22] = assay: Induction of apoptosis in human DMS79 cells assessed as cell shrinkage at 6 uM after 48 hrs by acridine orange/ethidium bromide staining-based inverted fluorescence microscopic method; type: functional; procedure, shortened: as §3
NCI-H69 [23] = assay: Induction of apoptosis in human H69 cells assessed as cell shrinkage at 6 uM after 48 hrs by acridine orange/ethidium bromide staining-based inverted fluorescence microscopic method; type: functional; procedure, shortened: as §3
DMS-79 [24] = assay: Induction of apoptosis in human DMS79 cells assessed as necrotic cells at 2 uM after 24 hrs by Annexin V/SYTOX Blue staining-based flow cytometric method (reference value: 3.3 +/- 0.6%); type: functional
DMS-79 [25] = assay: Induction of apoptosis in human DMS79 cells assessed as late apoptotic cells at 2 uM after 24 hrs by Annexin V/SYTOX Blue staining-based flow cytometric method (reference value: 28.6 +/- 8.2%); type: functional
[26] = Metabolic stability in CD1 mouse liver S9 fraction at 400 ug/ml after 1 to 3 hrs in presence of UDPGA, NADPH, GSH, PAPS by RP-HPLC method; type: ADME, subcellular
Procedure, shortened: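 Male CD-1 mouse liver S9 fraction incubated with peptide as in the plasma study, at 37 °C. Reaction started by adding a 1:1:1:1 cofactor mix made in 200 mM Tris pH 7.4 with 2 mM MgCl2; final levels NADPH 1 mM, UDPGA 0.5 mM, GSH 0.05 mM, PAPS 0.05 mg/ml. Aliquots at 0, 1, 2 and 3 h analysed by RP-HPLC.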

DMS-79 [27] = assay: Induction of apoptosis in human DMS79 cells assessed as increase in late apoptotic cells at 6 uM after 48 hrs by acridine orange/ethidium bromide staining-based inverted fluorescence microscopic method; type: functional, cell-based; procedure, shortened: as §3
[28] = Drug metabolism in mouse plasma assessed as formation of (3R,6R,9S,12R,15S)-3,9-dibenzyl-6-((1H-indol-3-yl)methyl)-12-((1-butyl-1H-indol-3-yl)methyl)-15-isobutyl-4,7,10,13-tetraoxo-2,5,8,11,14-pentaazahexadecan-16-oic acid at 400 ug/ml after 3 to 48 hrs by RP-HPLC method
DMS-79 [29] = assay: Induction of apoptosis in human DMS79 cells assessed as late apoptotic cells at 6 uM after 24 hrs by Annexin V/SYTOX Blue staining-based flow cytometric method (reference value: 28.6 +/- 8.2%); type: functional
DMS-79 [30] = assay: Induction of apoptosis in human DMS79 cells assessed as viable cells at 2 uM after 24 hrs by Annexin V/SYTOX Blue staining-based flow cytometric method (reference value: 61.7 +/- 9.1%); type: functional; conditions: DMS-79, 24 h, read-out: Activity
DMS-79 [31] = assay: Induction of apoptosis in human DMS79 cells assessed as chromatin condensation at 6 uM after 48 hrs by acridine orange/ethidium bromide staining-based inverted fluorescence microscopic method; type: functional, cell-based; procedure, shortened: as §3
[32] = Drug metabolism in neat mouse plasma at 400 ug/ml by RP-HPLC method; type: ADME, cell-free; conditions: TDE = time-dependent effect; procedure, shortened: as §1
[33] = Metabolic stability in neat mouse plasma assessed as parent compound remaining at 400 ug/ml after 3 hrs by RP-HPLC method; type: ADME, cell-free; conditions: read-out: Stability; procedure, shortened: as §1
[34] = Metabolic stability in neat mouse plasma assessed as parent compound remaining at 400 ug/ml after 48 hrs by RP-HPLC method; type: ADME, cell-free; conditions: read-out: Stability; procedure, shortened: as §1

Retention_time [2] [min] | Retention_time [4] [min] | Retention_time [6] [min] | Retention_time [7] [min] | Drug metabolism [9] | Stability [26] | Drug metabolism [32] | Compound | IC50 (DMS-79 [5]) [µM] | IC50 (NCI-H69 [8]) [µM] | Activity (DMS-79 [12]) | Activity (NCI-H69 [13]) | Activity (NCI-H69 [15]) | Activity (NCI-H69 [16]) | Activity (NCI-H69 [20]) | Activity (DMS-79 [21]) | Activity (DMS-79 [22]) | Activity (NCI-H69 [23]) | Activity (DMS-79 [27]) | Activity (DMS-79 [31]) | also measured
25.27 | 25.36 | 25.3 | 25.29 | Metabolite_Notdetected | – | – | CCCCn1cc(C[C@@H](NC(=O)[C@H](Cc2ccccc2)NC(=O)[C@@H](Cc2c[nH]c3ccccc23)NC(=O)[C@@H](Cc2ccccc2)NC)C(=O)N[C@@H](CC(C)C)C(=O)O)c2ccccc21 (H-[dNMeF][dW]F[dTrp(1-Bu)]L-OH) | > 30 | > 30 | – | – | – | – | – | – | – | – | – | – | Drug metabolism [1]: Metabolite_Detected; Drug metabolism [3]: Metabolite_Detected
24.86 | 24.62 | 24.89 | 24.86 | Metabolite_Detected | – | Tde | C=CC(C)(C)n1cc(C[C@@H](NC(=O)[C@H](Cc2ccccc2)NC(=O)[C@@H](Cc2c[nH]c3ccccc23)NC(=O)[C@@H](Cc2ccccc2)NC)C(=O)N[C@@H](CC(C)C)C(N)=O)c2ccccc21 (H-[dNMeF][dW]F[X1]L-NH2) | 4.37 | 2.84 | – | – | – | – | – | – | – | – | – | – | remaining at 3 h, 400 ug/ml [33]: 87.8%; remaining at 48 h, 400 ug/ml [34]: 35.9%

Second part, the compound before the results:

Compound | Retention_time [2] [min] | Retention_time [4] [min] | Retention_time [6] [min] | Retention_time [7] [min] | Drug metabolism [9] | Stability [26] | Drug metabolism [32] | IC50 (DMS-79 [5]) [µM] | IC50 (NCI-H69 [8]) [µM] | Activity (DMS-79 [12]) | Activity (NCI-H69 [13]) | Activity (NCI-H69 [15]) | Activity (NCI-H69 [16]) | Activity (NCI-H69 [20]) | Activity (DMS-79 [21]) | Activity (DMS-79 [22]) | Activity (NCI-H69 [23]) | Activity (DMS-79 [27]) | Activity (DMS-79 [31]) | also measured
CCCCn1cc(C[C@@H](NC(=O)[C@H](Cc2ccccc2)NC(=O)[C@@H](Cc2c[nH]c3ccccc23)NC(=O)[C@@H](Cc2ccccc2)NC)C(=O)N[C@@H](CC(C)C)C(N)=O)c2ccccc21 (H-[dNMeF][dW]F[dTrp(1-Bu)]L-NH2) | 25.23 | 25 | 25.29 | 25.26 | – | Stable | Tde | – | – | Active | Active | Active | Active | Active | Active | Active | Active | Active | Active | Drug metabolism [10]: Metabolite_Detected; viability at 6 µM (DMS-79 [11]): 1%; Activity (DMS-79 [14]): 1.6%; Activity (DMS-79 [17]): 1.9%; Activity (DMS-79 [18]): Dose-dependent effect; Activity (DMS-79 [19]): 8%; Activity (DMS-79 [24]): 2.3%; Activity (DMS-79 [25]): 36.4%; Drug metabolism [28]: Metabolite_Detected; Activity (DMS-79 [29]): 95.5%; viability at 2 µM (DMS-79 [30]): 53.3%
CN[C@H](Cc1ccccc1)C(=O)N[C@H](Cc1c[nH]c2ccccc12)C(=O)N[C@@H](Cc1ccccc1)C(=O)N[C@H](Cc1c[nH]c2ccccc12)C(=O)N[C@@H](CC(C)C)C(N)=O (H-[dNMeF][dW]F[dW]L-NH2) | – | – | – | – | – | – | – | 23 | 30.7 | – | – | – | – | – | – | – | – | – | – | –
CCCCn1cc(C[C@@H](NC(=O)[C@H](Cc2ccccc2)NC(=O)[C@@H](Cc2cn(CCCC)c3ccccc23)NC(=O)[C@@H](Cc2ccccc2)NC)C(=O)N[C@@H](CC(C)C)C(N)=O)c2ccccc21 (H-[dNMeF][dTrp(1-Bu)]F[dTrp(1-Bu)]L-NH2) | 27.94 | 27.53 | 27.93 | 27.94 | Metabolite_Notdetected | Stable | Tde | – | – | Active | Active | Active | Active | Active | Active | Active | Active | Active | Active | –
